Results published in ChEMBL document CHEMBL3822425, “Isatin Derived Spirocyclic Analogues with α-Methylene-γ-butyrolactone as Anticancer Agents: A Structure-Activity Relationship Study” (J Med Chem, 2016).
pEC50, pIC50: −log10 of the molar value. Values belong to the compound of their own block, whether it stands above or below them. Calls of active or inactive are those of the source. The calls are words filed in the database; no cut-off is given here.

Tests used:
A549 [1] = test: Inhibition of TNFalpha-induced IKKbeta-mediated NF-kappaB activity in human A549 cells at 10 uM after 2 hrs followed by TNFalpha addition for 7 hrs by ONE-Glo Luciferase reporter based luminescence assay; assay type: cell-based
In short: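 A549 luciferase cells grown 5 passages without TNFα then 2 passages with or without 5 ng/mL TNFα; 50,000 per well overnight; 10 µM compound 2 h; then 20 ng/mL TNFα 7 h; PrestoBlue 10 min (560ex/590em) viability; ONE-Glo 10 min, luminescence 1000 ms.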

MDA-MB-231 [2] = test: Cytotoxicity against human MDA-MB-231 cells assessed as cell growth inhibition at 0.039 to 40 uM by presto blue dye based plate reader method; assay type: functional
[3] = target: T1, Inhibitor of nuclear factor kappa-B kinase subunit beta (Homo sapiens) (UniProt O14920); test: Inhibition of IKKbeta in human MIAPaCa2 cells assessed as reduction in IkappaBalpha phosphorylation at 10 to 20 uM by Western blot analysis; assay type: cell-based; conditions: MIA PaCa-2
T1 sequence (whole entry): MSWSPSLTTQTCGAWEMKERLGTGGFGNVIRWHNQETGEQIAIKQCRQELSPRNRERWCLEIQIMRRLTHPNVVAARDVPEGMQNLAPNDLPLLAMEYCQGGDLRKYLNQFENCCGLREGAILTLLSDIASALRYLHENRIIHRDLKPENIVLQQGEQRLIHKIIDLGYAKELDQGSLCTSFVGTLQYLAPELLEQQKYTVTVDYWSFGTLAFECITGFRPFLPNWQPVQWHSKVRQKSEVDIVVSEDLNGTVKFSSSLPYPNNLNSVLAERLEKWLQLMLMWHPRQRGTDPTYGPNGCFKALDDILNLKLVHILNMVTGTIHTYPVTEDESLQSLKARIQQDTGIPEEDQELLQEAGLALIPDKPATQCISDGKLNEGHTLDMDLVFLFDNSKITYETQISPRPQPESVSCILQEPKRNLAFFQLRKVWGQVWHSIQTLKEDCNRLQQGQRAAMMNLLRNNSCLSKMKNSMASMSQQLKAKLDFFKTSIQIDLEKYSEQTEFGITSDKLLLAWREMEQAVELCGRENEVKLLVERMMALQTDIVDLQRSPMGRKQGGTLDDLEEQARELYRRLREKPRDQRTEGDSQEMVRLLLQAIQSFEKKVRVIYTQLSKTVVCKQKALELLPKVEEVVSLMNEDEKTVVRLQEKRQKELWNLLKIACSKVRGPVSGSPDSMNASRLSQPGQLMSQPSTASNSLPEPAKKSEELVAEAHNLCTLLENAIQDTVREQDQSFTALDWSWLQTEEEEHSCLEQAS

HeLa [4] = test: Induction of apoptosis in human HeLa cells assessed as PARP cleavage after 24 to 48 hrs by Western blot analysis; assay type: functional, cell-based
In short: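 Cells collected with media and trypsinized pellet combined, lysed in RIPA buffer (pH 8.0), 4-20% SDS-PAGE, Western blot with anti-PARP to detect cleavage; HeLa timepoint 48 h.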

HeLa [5] = test: Anticlonogenic activity against human HeLa cells assessed as inhibition of colony formation after 2 to 7 days by crystal violet staining; assay type: functional, cell-based
In short: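 HeLa cells seeded at 500-1000 per well, grown 24 h, drug-treated 48 h at 37°C (DMSO control), then fresh medium for 7 days; methanol fixed 15 min, 0.1% crystal violet 30 min at room temperature, colonies over 50 cells counted.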

A549 [6] = test: Inhibition of TNFalpha-induced IKKbeta-mediated NF-kappaB activity in human A549 cells at 10 uM after 2 hrs followed by TNFalpha addition for 7 hrs by ONE-Glo Luciferase reporter based luminescence assay
[7] = target: T1, Inhibitor of nuclear factor kappa-B kinase subunit beta (Homo sapiens); test: Inhibition of IKKbeta in human MDA-MB-231 cells assessed as reduction in IkappaBalpha phosphorylation by Western blot analysis; assay type: cell-based
In short: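 MDA-MB-231 cytoplasmic fractions: swelling 30 min on ice in HEPES/KCl/EDTA/DTT buffer with inhibitors, 1.25% NP-40, centrifuged; lysates on 4-20% gels, PVDF, anti-phospho-IκBα and anti-IκBα, tubulin or GAPDH loading control, ECL detection.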

MDA-MB-231 [8] = test: Cytotoxicity against human MDA-MB-231 cells assessed as cell growth inhibition after 3 days by presto blue dye based plate reader method; assay type: functional
In short: (§1)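 Cells in DMEM high glucose/10% FBS (A2780 in RPMI/10% FBS), 4,000 per well, overnight, then 40 to 0.039 µM or vehicle, 24, 48, 72 h at 37°C, 5% CO2; PrestoBlue 15 min, fluorescence 560ex/590em; growth as 100×[(T−Tz)/(C−Tz)] per NCI algorithm.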

A2780 = test: Cytotoxicity against human A2780 cells assessed as cell growth inhibition after 3 days by presto blue dye based plate reader method; assay type: functional; conditions: A2780, 72 h; in short: as §1
SW480 = test: Cytotoxicity against human SW480 cells assessed as cell growth inhibition after 3 days by presto blue dye based plate reader method; assay type: functional; conditions: SW480, 72 h
HeLa [9] = test: Cytotoxicity against human HeLa cells expressing GFP assessed as cell growth inhibition after 3 days by presto blue dye based plate reader method; assay type: functional; conditions: 72 h; in short: as §1
[10] = Cytotoxicity against human MIAPaCa2 cells assessed as cell growth inhibition after 3 days by presto blue dye based plate reader method; assay type: functional; conditions: MIA PaCa-2, 72 h; in short: as §1
serum albumin [11] = target: T2, serum albumin (Homo sapiens, UniProt P02768); test: Binding affinity to human serum albumin assessed as half life by MS analysis; assay type: ADME
serum albumin [12] = target: T2, serum albumin; test: Binding affinity to human serum albumin assessed as half life by HPLC analysis; assay type: ADME
Homo sapiens = species on record: Homo sapiens; test: Covalent inhibition of C-terminus truncated NF-kappaB p65 L15V/P180S/F309S/A439V/V462M mutant (unknown origin) at 10 uM after 1 hr by rhodamine azide dye based SDS-PAGE method
In short: (§2)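 Purified IKKβ or p65 (250 ng in 200 µL) incubated 1 h with 10 µM alkyne probe; click reaction 1 h with 0.1 mM 5-TAMRA azide, 1 mM TCEP, 1 mM CuSO4, 0.1 mM TBTA; methanol precipitation, pellet in SDS buffer, 4-20% SDS-PAGE, fluorescence gel scanning.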

[13] = target: T1, Inhibitor of nuclear factor kappa-B kinase subunit beta (Homo sapiens); test: Covalent inhibition of IKKbeta (unknown origin) at 10 uM after 1 hr by rhodamine azide dye based SDS-PAGE method; in short: as §2

T2 sequence (P02768 whole entry): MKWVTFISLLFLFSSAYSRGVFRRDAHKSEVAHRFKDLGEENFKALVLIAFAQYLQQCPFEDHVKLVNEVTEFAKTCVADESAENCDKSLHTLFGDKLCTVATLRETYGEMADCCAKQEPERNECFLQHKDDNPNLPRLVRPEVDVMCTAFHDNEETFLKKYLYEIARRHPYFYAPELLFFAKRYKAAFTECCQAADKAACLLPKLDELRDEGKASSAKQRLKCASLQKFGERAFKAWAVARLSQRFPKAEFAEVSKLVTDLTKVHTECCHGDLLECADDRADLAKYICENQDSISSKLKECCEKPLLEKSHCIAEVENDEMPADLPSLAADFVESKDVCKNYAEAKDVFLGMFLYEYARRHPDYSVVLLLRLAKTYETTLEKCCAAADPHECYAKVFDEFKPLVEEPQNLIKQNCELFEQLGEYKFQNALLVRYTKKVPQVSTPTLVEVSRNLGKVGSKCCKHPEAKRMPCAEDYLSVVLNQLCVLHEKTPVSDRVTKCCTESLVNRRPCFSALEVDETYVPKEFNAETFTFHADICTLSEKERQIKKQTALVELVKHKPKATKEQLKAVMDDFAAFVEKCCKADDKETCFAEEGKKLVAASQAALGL

SMILES: C=C1CC(c2cccc3ccccc23)OC1=O (stereo not drawn)
inhibition (A549 [1]): 50%

SMILES: C=C1CC(c2cccc(Br)n2)OC1=O (stereo not drawn)
inhibition (A549 [1]): 50%

inhibition [3]: inactive
inhibition [7]: inactive
SMILES: CC1CC2(OC1=O)C(=O)Nc1ccccc12 (stereo not drawn)
growth inhibition (GI) (MDA-MB-231 [2]): inactive
Activity (HeLa [4]): inactive
inhibition (HeLa [5]): inactive
inhibition (A549 [6]): 5%
growth inhibition (GI) (MDA-MB-231 [8]): inactive

SMILES: C=C1CC2(OC1=O)C(=O)Nc1ccc(I)cc12 (stereo not drawn)
pEC50 (A2780): 5.66

SMILES: C/C1=C\CC[C@@]2(C)O[C@H]2[C@H]2OC(=O)C(C)[C@@H]2CC1 (stereo partly drawn)
pIC50 (SW480): < 4.00
pIC50 (HeLa [9]): 4.18
pEC50 (A2780): < 4.00
inhibition (A549 [6]): 20%
pIC50 [10]: 4.07

SMILES: C=CC(=O)N1CCC[C@@H](n2nc(-c3ccc(Oc4ccccc4)cc3)c3c(N)ncnc32)C1 [IBRUTINIB]
pIC50 (SW480): 4.59
pIC50 (HeLa [9]): 4.77
pEC50 (A2780): 4.70
pIC50 [10]: 4.78

SMILES: C=C1C(=O)OC2(C(=O)Nc3ccccc32)C1c1ccccc1 (stereo not drawn)
pEC50 (A2780): 5.42

SMILES: C=C1CC(c2cccc(C(F)(F)F)c2)OC1=O (stereo not drawn)
inhibition (A549 [1]): 25%

SMILES: C=C1CC(c2ccc(OC)c(OCc3ccccc3)c2)OC1=O (stereo not drawn)
inhibition (A549 [1]): 25%

SMILES: C=C1CC2(OC1=O)C(=O)Nc1ccc(OC)cc12 (stereo not drawn)
pEC50 (A2780): 5.51

SMILES: C=C1CC(c2ccnc3ccccc23)OC1=O (stereo not drawn)
inhibition (A549 [1]): inactive

SMILES: C=C1CC(c2ccc(OC)c(OC)c2)OC1=O (stereo not drawn)
inhibition (A549 [1]): 25%

SMILES: C=C1CC(c2cccc(OC)c2)OC1=O (stereo not drawn)
inhibition (A549 [1]): 25%

half-life (serum albumin [11]): 37 min
half-life (serum albumin [12]): 66 min
SMILES: C=C1C(=O)O[C@@H]2C3O[C@]3(C)CC/C=C(\C)CC[C@@H]12 (stereo partly drawn)
pIC50 (SW480): 4.82
pIC50 (HeLa [9]): 5.24
pEC50 (A2780): 4.89
inhibition (A549 [6]): > 95%
pIC50 [10]: 5.01

SMILES: C=C1CC(c2cccc(OCc3ccccc3)c2)OC1=O (stereo not drawn)
inhibition (A549 [1]): 25%

SMILES: CCC(=O)N1CCC[C@@H](n2nc(-c3ccc(Oc4ccccc4)cc3)c3c(N)ncnc32)C1
pIC50 (SW480): 4.87
pIC50 (HeLa [9]): 4.82
pEC50 (A2780): 4.82
pIC50 [10]: 5.09

SMILES: C=C1CC(c2ccc(C3CC(=C)C(=O)O3)cc2)OC1=O (stereo not drawn)
inhibition (A549 [1]): Active

SMILES: C=C1CC(c2c(OC)ccc3ccccc23)OC1=O (stereo not drawn)
inhibition (A549 [1]): Active

SMILES: O=C(Nc1ccc(Br)cc1)Nc1ccc2nc(-c3ccco3)c(-c3ccco3)nc2c1
growth inhibition (GI) (MDA-MB-231 [8]): Active

SMILES: C=C1CC(c2ccccn2)OC1=O (stereo not drawn)
inhibition (A549 [1]): < 25%

SMILES: Cc1ccc(C)c2c1NC(=O)C21CC(C)C(=O)O1 (stereo not drawn)
pIC50 (SW480): < 4.00
pIC50 (HeLa [9]): < 4.00
pEC50 (A2780): < 4.00
pIC50 [10]: < 4.00

SMILES: C=C1CC(c2ccc3ccccc3c2)OC1=O (stereo not drawn)
inhibition (A549 [1]): 50%

SMILES: C=C1CC2(OC1=O)C(=O)Nc1c([N+](=O)[O-])cc(Br)cc12 (stereo not drawn)
pEC50 (A2780): 5.70

SMILES: NC(=O)Nc1sc(-c2ccc(F)cc2)cc1C(N)=O
growth inhibition (GI) (MDA-MB-231 [8]): Active

SMILES: N#Cc1c(C2CCNCC2)cc(-c2c(O)cccc2OCC2CC2)nc1N
growth inhibition (GI) (MDA-MB-231 [8]): Active

inhibition (Homo sapiens): Active
inhibition [13]: Active
SMILES: C#CCCN1C(=O)C2(CC(=C)C(=O)O2)c2ccccc21 (stereo not drawn)
pEC50 (A2780): 5.26
inhibition (A549 [1]): 75%

SMILES: C=C1CC2(OC1=O)C(=O)N(C)c1ccccc12 (stereo not drawn)
pEC50 (A2780): 5.41

SMILES: C=C1CC(c2ccc(OC)cc2)OC1=O (stereo not drawn)
inhibition (A549 [1]): 25%

SMILES: C=C1CC2(OC1=O)C(=O)N(Cc1ccccc1)c1ccccc12 (stereo not drawn)
pEC50 (A2780): 5.57

SMILES: C=C1CC(c2ccc(F)cc2)OC1=O (stereo not drawn)
inhibition (A549 [1]): 25%

SMILES: C=C1CC(c2ccc(OCc3ccccc3)cc2)OC1=O (stereo not drawn)
inhibition (A549 [1]): 25%

SMILES: C=C1CC(c2c(OCc3ccccc3)ccc3ccccc23)OC1=O (stereo not drawn)
inhibition (A549 [1]): < 25%

SMILES: C=C1CC(c2ccccc2)OC1=O (stereo not drawn)
inhibition (A549 [1]): 25%

inhibition [7]: Active
SMILES: C=C(CC1(O)C(=O)Nc2ccccc21)C(=O)OC (stereo not drawn)
inhibition (A549 [6]): Active
